Article PMC4969713 (Journal of Alzheimer's Disease, 2016)
Values joined by “and” are separate entries in the source; they are usually repeats but may differ in a detail not shown here. Equal values may be shown once. Where a name gives a salt, the structure may show the parent alone. Read-outs that look alike come from different tables or passages of the source.

Experiments:
[1] = molecular target: imidazoline I2 receptor; experiment: Radioligand binding competition, imidazoline I2
[2] = molecular target: Adrenergic α2B (Homo sapiens, UniProt P18089); experiment: Radioligand competition, adrenergic α2B; type: binding
[3] = molecular target: Adrenergic α2C (Homo sapiens, UniProt P18825); experiment: Radioligand competition, adrenergic α2C; type: binding
[4] = molecular target: muscarinic M2 receptor (Homo sapiens, UniProt P08172); experiment: Target panel binding, muscarinic M2
[5] = molecular target: H1 receptor (Homo sapiens, UniProt P35367); experiment: Histamine-induced Ca2+ mobilization in SK-N-SH cells; type: cell-based
Procedure, shortened: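 SK-N-SH cells challenged with 10μM histamine; transient rise in intracellular free Ca2+ recorded as the response, with test compound examined for blockade of this histamine-evoked signal.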

[6] = Stability in aqueous solutions; type: physicochemical; conditions: 72 h, room temperature
Procedure, shortened: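 Test compound was incubated for 72 h at room temperature. Media were distilled water, salt solution at pH 4.0 or pH 7.0, and physiological solution at pH 7.4. Read-out was the fraction of the original concentration remaining.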

[7] = molecular target: CYP1A2 (Homo sapiens, UniProt P05177); experiment: Metabolism by recombinant CYP1A2; type: in vitro ADME
[8] = molecular target: CYP2C19 (Homo sapiens, UniProt P33261); experiment: Metabolism by recombinant CYP2C19; type: in vitro ADME
[9] = tested on: male BALB/c mice; experiment: Elevated Platform test; type: in vivo; conditions: IP; Lorazepam 0.05 mg/kg, AVN-101 0.2 mg/kg; initial 2 min
[10] = tested on: BALB/c mice; experiment: Porsolt forced swim test; type: in vivo; conditions: AVN-101 0.05 mg/kg IP once daily for 4 days
[11] = tested on: BALB/c mice; experiment: Tail suspension test; type: in vivo; conditions: AVN-101 0.05 mg/kg IP once daily for 4 days
Procedure, shortened: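 Test compound dissolved in saline, injected IP into BALB/c mice once daily for 4 days, last injection 5 min before tail suspension; vehicle (saline) controls; fluoxetine and desipramine 15 mg/kg IP as positive controls, last dose 30 min before test. Immobility measured; at least 8 animals per group; Student t-test.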

[12] = tested on: BALB/c mice; experiment: Passive avoidance, MK-801-induced amnesia, mice; type: in vivo
[13] = tested on: male BALB/c mice; experiment: Novel object recognition, MK-801-induced; type: in vivo; conditions: 0.2 mg/kg MK-801; memantine 10 mg/kg; SB-742457 0.2 or 1.0 mg/kg
Procedure, shortened: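 All drugs were dissolved in saline and given IP; control animals received saline vehicle. Each group had at least 8 male BALB/c mice. Read-out was novel object recognition index, reported as mean ± SE.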

[14] = Median lethal dose after single administration; set-up: species or system mice; conditions: male, CD1, mouse, in vivo
Procedure, shortened: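 Male CD1 mice received a single dose of test compound in saline, IP at 80–200 mg/kg or orally at 200–700 mg/kg. Each dose went to a separate group (n = 6). LD50 with standard error was derived by probit analysis.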

[15] = Maximum tolerated dose, 5-day oral; type: in vivo, mice; conditions: male, CD1, mouse, in vivo, po
Procedure, shortened: (§1)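 Male CD1 mice received test compound in sterile water orally at 10, 30 or 60 mg/kg once daily for 5 days (n = 8 per group). Body weight and deaths were recorded daily, followed by a 2-week observation phase. MTD was taken as the highest dose causing neither mortality nor body-weight loss.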

[16] = tested on: male CD1 mice; experiment: Maximum tolerated dose, 5-day oral; type: in vivo
Procedure, shortened: as §1

[17] = tested on: Wistar rats; experiment: 180 days toxicity, rats; type: in vivo
[18] = molecular target: hKv4.3-hKCh1P2.2 (Ito) (Homo sapiens, UniProt Q9UK17); experiment: Cardiac channel inhibition, Ito; type: cell-based
[19] = tested on: outbreed male and female rats; experiment: Reproductive toxicology in rats; type: in vivo
Procedure, shortened: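 Outbred male and female rats weighing 220–250 g received test compound in 0.9% physiological solution intragastrically at 1.0 or 25.0 mg/kg. Assessments covered embryotoxicity, offspring development, mating and fertilization capability, and reproductive function.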

[20] = Phase I pharmacokinetics, single PO dose; type: in vivo, human; conditions: human, blood, po
[21] = molecular target: 5-HT1B receptor; conditions: Table 2; cited from earlier work
[22] = tested on: Dogs (beagles)

Chain of H1 receptor (P35367 whole entry): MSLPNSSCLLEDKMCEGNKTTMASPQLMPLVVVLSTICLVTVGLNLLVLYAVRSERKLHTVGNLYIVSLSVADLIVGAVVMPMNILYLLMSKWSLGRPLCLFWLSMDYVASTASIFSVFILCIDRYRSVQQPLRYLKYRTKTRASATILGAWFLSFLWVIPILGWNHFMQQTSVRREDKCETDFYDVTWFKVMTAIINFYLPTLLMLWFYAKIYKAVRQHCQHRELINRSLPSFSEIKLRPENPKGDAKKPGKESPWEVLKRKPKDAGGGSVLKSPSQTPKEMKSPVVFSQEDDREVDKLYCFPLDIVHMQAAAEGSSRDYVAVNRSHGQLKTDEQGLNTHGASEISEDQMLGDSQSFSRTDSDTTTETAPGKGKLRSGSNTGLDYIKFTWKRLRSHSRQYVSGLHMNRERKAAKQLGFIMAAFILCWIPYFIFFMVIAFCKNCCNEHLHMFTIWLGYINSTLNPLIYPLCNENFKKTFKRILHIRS
Chain of hKv4.3-hKCh1P2.2 (Ito) (Q9UK17 whole entry): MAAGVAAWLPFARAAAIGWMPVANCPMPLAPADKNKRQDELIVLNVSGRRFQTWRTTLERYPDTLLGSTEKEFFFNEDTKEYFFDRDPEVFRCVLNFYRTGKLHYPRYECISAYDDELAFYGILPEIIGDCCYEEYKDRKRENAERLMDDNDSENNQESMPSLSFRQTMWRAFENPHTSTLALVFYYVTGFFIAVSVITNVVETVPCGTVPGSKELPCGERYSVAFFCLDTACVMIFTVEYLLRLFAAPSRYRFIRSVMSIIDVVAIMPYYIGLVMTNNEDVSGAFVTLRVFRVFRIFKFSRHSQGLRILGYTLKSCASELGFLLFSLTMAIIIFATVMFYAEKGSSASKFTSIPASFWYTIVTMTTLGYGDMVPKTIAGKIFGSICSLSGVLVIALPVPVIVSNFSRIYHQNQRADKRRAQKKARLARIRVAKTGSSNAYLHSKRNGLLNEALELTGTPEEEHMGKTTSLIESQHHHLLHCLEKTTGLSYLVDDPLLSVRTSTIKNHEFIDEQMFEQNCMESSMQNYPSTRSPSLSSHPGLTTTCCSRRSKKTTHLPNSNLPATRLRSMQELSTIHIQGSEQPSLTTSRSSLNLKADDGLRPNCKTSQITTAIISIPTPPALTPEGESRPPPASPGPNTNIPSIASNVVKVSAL
Chain of Adrenergic α2C (P18825 whole entry): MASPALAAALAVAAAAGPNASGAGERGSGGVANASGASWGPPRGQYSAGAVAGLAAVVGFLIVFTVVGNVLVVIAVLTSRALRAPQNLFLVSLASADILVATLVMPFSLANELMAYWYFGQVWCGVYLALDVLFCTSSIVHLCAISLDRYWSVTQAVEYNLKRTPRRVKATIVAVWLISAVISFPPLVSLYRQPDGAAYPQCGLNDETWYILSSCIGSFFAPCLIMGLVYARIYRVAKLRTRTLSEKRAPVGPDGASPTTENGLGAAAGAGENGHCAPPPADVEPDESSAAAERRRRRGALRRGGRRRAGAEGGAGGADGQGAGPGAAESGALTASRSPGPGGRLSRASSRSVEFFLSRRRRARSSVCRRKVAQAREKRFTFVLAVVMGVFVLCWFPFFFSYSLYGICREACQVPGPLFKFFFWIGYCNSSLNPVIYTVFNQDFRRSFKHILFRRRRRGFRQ
Chain of muscarinic M2 receptor (P08172 whole entry): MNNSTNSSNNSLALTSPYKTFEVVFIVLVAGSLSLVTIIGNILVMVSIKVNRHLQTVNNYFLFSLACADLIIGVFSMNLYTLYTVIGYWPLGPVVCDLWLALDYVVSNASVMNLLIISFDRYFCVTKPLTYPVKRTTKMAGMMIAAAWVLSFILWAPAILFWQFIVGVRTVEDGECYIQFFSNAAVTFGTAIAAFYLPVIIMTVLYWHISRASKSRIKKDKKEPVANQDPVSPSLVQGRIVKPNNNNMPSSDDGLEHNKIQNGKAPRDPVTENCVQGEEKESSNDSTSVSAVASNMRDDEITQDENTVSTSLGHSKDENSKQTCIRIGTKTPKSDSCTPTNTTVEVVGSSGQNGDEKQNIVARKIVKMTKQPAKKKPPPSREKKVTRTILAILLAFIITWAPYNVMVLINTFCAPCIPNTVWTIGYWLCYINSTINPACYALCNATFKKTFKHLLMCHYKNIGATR
Chain of CYP1A2 (P05177 whole entry): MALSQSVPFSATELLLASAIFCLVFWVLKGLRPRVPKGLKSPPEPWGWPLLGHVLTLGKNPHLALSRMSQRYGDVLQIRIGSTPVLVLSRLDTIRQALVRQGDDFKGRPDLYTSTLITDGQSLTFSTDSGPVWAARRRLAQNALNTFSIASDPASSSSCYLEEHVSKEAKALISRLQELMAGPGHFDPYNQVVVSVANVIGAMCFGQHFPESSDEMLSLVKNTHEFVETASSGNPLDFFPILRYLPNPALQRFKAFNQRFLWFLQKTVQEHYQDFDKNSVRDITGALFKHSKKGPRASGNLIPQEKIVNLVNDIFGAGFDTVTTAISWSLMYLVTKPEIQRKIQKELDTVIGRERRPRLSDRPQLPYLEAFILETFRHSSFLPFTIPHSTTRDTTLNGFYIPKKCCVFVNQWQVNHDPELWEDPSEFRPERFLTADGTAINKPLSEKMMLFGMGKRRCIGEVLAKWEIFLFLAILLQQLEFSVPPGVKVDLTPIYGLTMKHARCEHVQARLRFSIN
Chain of Adrenergic α2B (P18089 whole entry): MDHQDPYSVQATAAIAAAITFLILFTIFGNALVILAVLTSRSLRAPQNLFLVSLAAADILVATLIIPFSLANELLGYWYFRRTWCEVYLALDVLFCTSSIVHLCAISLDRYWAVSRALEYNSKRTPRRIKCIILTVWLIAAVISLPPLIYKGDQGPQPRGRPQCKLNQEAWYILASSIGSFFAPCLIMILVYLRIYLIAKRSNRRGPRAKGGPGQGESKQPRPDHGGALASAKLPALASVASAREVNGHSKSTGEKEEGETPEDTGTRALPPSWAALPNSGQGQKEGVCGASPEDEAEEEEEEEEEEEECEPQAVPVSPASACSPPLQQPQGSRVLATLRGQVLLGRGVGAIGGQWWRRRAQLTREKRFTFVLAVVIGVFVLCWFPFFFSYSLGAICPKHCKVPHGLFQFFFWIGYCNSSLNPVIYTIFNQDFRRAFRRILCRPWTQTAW
Chain of CYP2C19 (P33261 whole entry): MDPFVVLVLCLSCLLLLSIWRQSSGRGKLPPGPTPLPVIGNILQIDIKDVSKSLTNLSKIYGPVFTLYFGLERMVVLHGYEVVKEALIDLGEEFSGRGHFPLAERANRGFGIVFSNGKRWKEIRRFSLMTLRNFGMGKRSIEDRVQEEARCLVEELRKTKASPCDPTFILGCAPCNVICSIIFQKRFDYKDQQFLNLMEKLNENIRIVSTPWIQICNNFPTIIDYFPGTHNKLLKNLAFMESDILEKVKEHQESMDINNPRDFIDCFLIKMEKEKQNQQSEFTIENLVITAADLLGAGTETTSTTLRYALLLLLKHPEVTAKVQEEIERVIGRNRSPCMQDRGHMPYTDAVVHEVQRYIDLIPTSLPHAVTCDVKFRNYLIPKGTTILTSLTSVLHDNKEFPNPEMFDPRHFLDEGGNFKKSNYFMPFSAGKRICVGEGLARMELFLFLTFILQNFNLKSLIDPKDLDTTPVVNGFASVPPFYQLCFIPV

Compound: Cc1ccc2c(c1)c1c(n2CCc2ccccc2)CCN(C)C1 [AVN-101, 2,8-dimethyl-5-penethyl-2,3,4,5-tetra-hydro-1h-pyrido[[4,3-B]]indole hydrochloride]
- Ki [1]: 179 nM
- Ki [2]: 0.41 to 3.6 nM
- Ki [3]: 0.41 to 3.6 nM
- binding [4]: does not bind
- receptor activation [5]: activated neither H1 nor H2 receptors
- blockade of agonist-induced cell response ([5]; 10μM histamine, Ca2+ mobilization): effectively blocked
- fraction of original concentration ([6]; distilled water): 97.03%
- fraction of original concentration ([6]; physiological solution pH 7.4): 99.38%
- fraction of original concentration ([6]; salt solution pH 4.0): 98.05%
- fraction of original concentration ([6]; salt solution pH 7.0): 99.95%
- remaining at 0.5 h, 2 µM [7]: 46%
- remaining at 0.5 h, 2 µM [8]: 1%
- duration of freezing behavior [9]: significantly reduced duration of the freezing behavior
- decrease in immobility time [10]: comparable to that observed with either Fluoxetine or Desipramine
- decrease in immobility time [11]: comparable to that observed with either Fluoxetine or Desipramine
- effect on MK-801-induced amnesia ([12]; IP): dose-dependently prevented
- anti-amnesic dose ([12]; MK-801 model): 0.5 mg/kg
- effect on deficit in novel object recognition [13]: partially reverse
- LD50 at 2 weeks ([14]; ip): 105 ± 5 mg/kg
- LD50 at 2 weeks ([14]; po): 331 ± 101 mg/kg
- MTD at 5 days [15]: 10 to 30 mg/kg
- mortality ([16]; 30 mg/kg PO once daily for 5 days): 12.5%
- mortality ([16]; 60 mg/kg PO once daily for 5 days): 50%
- body weight ([16]; 60 mg/kg, starting from the 4th day): statistically significant weight loss
- toxic effects ([17]; 5 mg/kg PO daily): severe hepatotoxic and moderate cardiotoxic effects
- toxic effects ([17]; 0.25 and 0.5 mg/kg PO daily): substantially less noticeable
- IC50 [18]: 14800 nM
- inhibition at 31.6 µM ([18]; read-out: % Inhibition at 31.6μM): 66%
- reproductive function, male rats ([19]; 1.0 and 25.0 mg/kg intragastrically daily for 48 days): no reproductive function alteration
- effect in female rats dosed prior to pairing ([19]; daily for 15 days prior to pairing): reduction in the body mass increase of the pregnant rats and their posterity
- embryotoxic / teratogenic effect ([19]; doses up to 25.0 mg/kg, male or female): neither embryotoxic nor teratogenic effect
- AUC ([20]; 2 mg): 0.0946 ± 0.0268 ng·h/mL
- Cmax ([20]; 2 mg): 0.00579 ± 0.0029 ng/mL
- half-life ([20]; 2 mg): 14.1 ± 10.2 h
- AUC ([20]; 4 mg): 0.211 ± 0.0862 ng·h/mL
- half-life ([20]; 4 mg): 8.15 ± 2.23 h
- AUC ([20]; 10 mg): 0.462 ± 0.207 ng·h/mL
- Cmax ([20]; 10 mg): 0.0537 ± 0.0318 ng/mL
- half-life ([20]; 10 mg): 10.2 ± 2.55 h
- AUC ([20]; 20 mg): 0.843 ± 0.333 ng·h/mL
- Cmax ([20]; 20 mg): 0.0841 ± 0.0462 ng/mL
- half-life ([20]; 20 mg): 8.18 ± 2.09 h
- Tmax ([20]; male): ~1 h
- half-life ([20]; male): 8 to 14 h
- Ki [21]: 720 nM
- Blood plasma concentration ([22]; 0.05 mg/kg IV infusion): 140 nM and 140 ± 20 nM
- femoral SBP, down ([22]; 0.5 mg/kg): 13%
- Blood plasma concentration ([22]; 0.5 mg/kg IV infusion): 990 nM and 990 ± 40 nM
- femoral SBP, down ([22]; 0.5 mg/kg, p < 0.05): 17 mm Hg
- femoral SBP, down ([22]; 2 mg/kg): 16%
- Blood plasma concentration ([22]; 2 mg/kg IV infusion): 3280 nM and 3280 ± 300 nM
- shortening of QT ([22]; 2.0 mg/kg, at 30 min): 15%
- shortening of QTcV ([22]; 2.0 mg/kg, at 30 min): 8%
- femoral SBP, down ([22]; 2 mg/kg, p < 0.05): 21 mm Hg
- HR, up ([22]; 10 mg/kg): 164%
- aortic DBP, down ([22]; 10 mg/kg): 13%
- femoral BF, up ([22]; 10 mg/kg): 27%
- femoral DBP, down ([22]; 10 mg/kg): 17%
- femoral SBP, down ([22]; 10 mg/kg): 11%
- left ventricular DBP, down ([22]; 10 mg/kg): 40%
- reduction in QT ([22]; 10.0 mg/kg): 30%
- reduction in QTcV ([22]; 10.0 mg/kg): 13%
- Blood plasma concentration ([22]; 10 mg/kg IV infusion): 11100 nM and 11100 ± 2150 nM
- HR, up ([22]; 10 mg/kg, p < 0.001): 118 bpm
- aortic DBP, down ([22]; 10 mg/kg, p < 0.05): 9 mmHg
- femoral BF, up ([22]; 10 mg/kg, p < 0.05): 35 mL/min
- femoral DBP, down ([22]; 10 mg/kg, p < 0.05): 12 mm Hg
- left ventricular DBP, down ([22]; 10 mg/kg, p < 0.05): 2 mmHg
- femoral SBP, down ([22]; 10 mg/kg, p > 0.05): 15 mm Hg
